Source: ChEMBL document CHEMBL4477243, “Discovery and SAR of a novel series of potent, CNS penetrant M4 PAMs based on a non-enolizable ketone core: Challenges in disposition” (Bioorg Med Chem Lett, 2016)
Activity calls are given as the source filed them. No cut-off for these calls is given here.

Tests used:
[1] = Drug level in cryopreserved human hepatocytes treated with (3-amino-4,6-dimethylthieno[2,3-b]pyridin-2-yl)(pyridin-4-yl)methanone assessed as compound formation; format: ADME, cell-based, Hepatocyte
[2] = target: T1, Muscarinic acetylcholine receptor M4 (Rattus norvegicus, UniProt P08485); assay: Positive allosteric modulation activity at rat M4 receptor expressed in CHO cells co-expressing Gqi5 protein assessed as potentiation of EC20 acetyl choline-induced response by calcium mobilization assay; format: functional, cell-based
T1 sequence (P08485 whole entry): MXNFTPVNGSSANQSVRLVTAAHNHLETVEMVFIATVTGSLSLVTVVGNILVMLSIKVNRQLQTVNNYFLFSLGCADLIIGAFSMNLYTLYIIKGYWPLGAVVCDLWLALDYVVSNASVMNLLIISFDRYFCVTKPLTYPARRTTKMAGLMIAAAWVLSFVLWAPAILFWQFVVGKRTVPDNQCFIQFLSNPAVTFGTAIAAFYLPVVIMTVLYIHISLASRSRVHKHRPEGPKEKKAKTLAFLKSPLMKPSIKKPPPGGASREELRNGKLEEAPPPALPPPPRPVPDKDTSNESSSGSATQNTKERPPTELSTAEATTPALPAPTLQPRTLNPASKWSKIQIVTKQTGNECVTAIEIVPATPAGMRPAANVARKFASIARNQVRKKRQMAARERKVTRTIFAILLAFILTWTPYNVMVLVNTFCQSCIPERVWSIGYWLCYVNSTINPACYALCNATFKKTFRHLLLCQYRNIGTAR
Procedure, shortened: (§1)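 Calcium mobilization in CHO cells stably co-expressing human or rat M4 with the chimeric Gqi5 protein. Test compound given with a fixed EC20 concentration of acetylcholine. Potency reported as EC50; efficacy as % of the acetylcholine maximum. Means of three independent experiments, each in triplicate.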

[3] = target: T2, Muscarinic acetylcholine receptor M4 (Homo sapiens, UniProt P08173); assay: Positive allosteric modulation activity at human M4 receptor expressed in CHO cells co-expressing Gqi5 protein assessed as potentiation of EC20 acetyl choline-induced response by calcium mobilization assay; format: functional, cell-based; procedure, shortened: as §1
T2 sequence (P08173 whole entry): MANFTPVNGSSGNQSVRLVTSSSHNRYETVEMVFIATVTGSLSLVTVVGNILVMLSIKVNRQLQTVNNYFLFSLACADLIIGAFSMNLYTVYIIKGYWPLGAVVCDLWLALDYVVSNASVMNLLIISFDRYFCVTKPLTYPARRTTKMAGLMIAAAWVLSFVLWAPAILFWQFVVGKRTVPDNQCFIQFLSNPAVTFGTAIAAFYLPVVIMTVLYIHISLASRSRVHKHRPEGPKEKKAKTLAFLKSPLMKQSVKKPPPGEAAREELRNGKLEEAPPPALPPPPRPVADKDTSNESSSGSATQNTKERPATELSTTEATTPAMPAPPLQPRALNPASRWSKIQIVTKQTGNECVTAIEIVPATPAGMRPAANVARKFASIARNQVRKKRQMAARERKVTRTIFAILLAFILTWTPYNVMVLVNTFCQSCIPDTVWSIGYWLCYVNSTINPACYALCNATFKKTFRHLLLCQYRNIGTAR

[4] = Drug level in cryopreserved rat hepatocytes treated with (3-amino-4,6-dimethylthieno[2,3-b]pyridin-2-yl)(pyridin-4-yl)methanone assessed as compound formation; format: ADME, cell-based, Hepatocyte
[5] = Fraction unbound in rat plasma; format: ADME, cell-free
Procedure, shortened: (§2)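 Plasma protein binding, reported as fraction unbound in rat and human plasma. Single experiment (n=1) run in triplicate.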

[6] = Intrinsic clearance in rat microsomes; format: ADME, Microsome
Procedure, shortened: (§3)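 Hepatic microsomal intrinsic clearance, from which predicted hepatic clearance was derived. Single experiment (n=1) run in triplicate.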

[7] = Intrinsic clearance in human microsomes; format: ADME, Microsome; procedure, shortened: as §3
[8] = Fraction unbound in human plasma; format: ADME, cell-free; procedure, shortened: as §2
[9] = target: T3, Muscarinic acetylcholine receptor M4 (Homo sapiens) (UniProt P08173); assay: Positive allosteric modulation activity at human M4 receptor expressed in CHO cells co-expressing Gqi5 protein assessed as potentiation of EC20 acetyl choline-induced response by calcium mobilization assay relative to acetylcholine; format: functional, cell-based; procedure, shortened: as §1
T3 sequence (whole entry): T2 sequence (P08173 whole entry)

[10] = target: T4, Muscarinic acetylcholine receptor M5 (Homo sapiens) (UniProt P08912); assay: Positive allosteric modulation activity at human M5 receptor
T4 sequence (whole entry): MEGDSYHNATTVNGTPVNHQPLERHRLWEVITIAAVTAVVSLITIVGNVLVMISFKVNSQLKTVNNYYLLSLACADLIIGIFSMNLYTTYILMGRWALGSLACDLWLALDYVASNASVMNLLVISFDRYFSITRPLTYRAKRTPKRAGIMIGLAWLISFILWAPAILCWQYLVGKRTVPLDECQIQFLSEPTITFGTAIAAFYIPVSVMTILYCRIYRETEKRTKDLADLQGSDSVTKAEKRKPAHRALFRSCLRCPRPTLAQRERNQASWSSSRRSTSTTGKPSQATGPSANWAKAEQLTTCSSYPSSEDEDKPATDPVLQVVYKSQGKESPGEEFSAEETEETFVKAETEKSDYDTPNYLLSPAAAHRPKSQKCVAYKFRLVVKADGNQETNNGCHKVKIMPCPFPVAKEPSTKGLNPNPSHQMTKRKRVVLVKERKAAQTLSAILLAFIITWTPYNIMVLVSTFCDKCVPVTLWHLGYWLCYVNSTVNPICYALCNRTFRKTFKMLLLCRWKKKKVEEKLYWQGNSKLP

[11] = target: T5, Muscarinic acetylcholine receptor M4 (Rattus norvegicus) (UniProt P08485); assay: Positive allosteric modulation activity at rat M4 receptor expressed in CHO cells co-expressing Gqi5 protein assessed as potentiation of EC20 acetyl choline-induced response by calcium mobilization assay relative to acetylcholine; format: functional, cell-based; procedure, shortened: as §1
T5 sequence (whole entry): T1 sequence (P08485 whole entry)

Cytochrome P450 1A2 = target: T6, Cytochrome P450 1A2 (Homo sapiens, UniProt P05177); assay: Inhibition of CYP1A2 (unknown origin); format: ADME
T6 sequence (P05177 whole entry): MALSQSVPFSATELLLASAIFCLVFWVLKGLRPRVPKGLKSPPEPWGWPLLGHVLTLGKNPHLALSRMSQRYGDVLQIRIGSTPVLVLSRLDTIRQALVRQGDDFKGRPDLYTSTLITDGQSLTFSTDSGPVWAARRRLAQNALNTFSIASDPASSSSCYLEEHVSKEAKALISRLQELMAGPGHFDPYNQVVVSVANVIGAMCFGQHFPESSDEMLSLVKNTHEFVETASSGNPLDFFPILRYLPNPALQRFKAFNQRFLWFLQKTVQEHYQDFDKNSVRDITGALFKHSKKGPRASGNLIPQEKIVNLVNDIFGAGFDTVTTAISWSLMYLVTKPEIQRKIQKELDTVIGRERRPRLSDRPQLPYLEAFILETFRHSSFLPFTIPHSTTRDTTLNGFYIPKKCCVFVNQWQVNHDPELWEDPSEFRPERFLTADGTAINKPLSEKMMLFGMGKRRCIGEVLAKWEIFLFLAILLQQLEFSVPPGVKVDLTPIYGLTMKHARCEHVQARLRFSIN

[12] = Drug metabolism in cryopreserved human hepatocytes assessed as secondary alcohol 18 formation; format: ADME, cell-based, Hepatocyte
Cytochrome P450 = assay: Inhibition of Cytochrome P450 (unknown origin); format: ADME, protein assay; details: human
[13] = Drug metabolism in cryopreserved rat hepatocytes assessed as secondary alcohol 18 formation; format: ADME, cell-based, Hepatocyte
[14] = Ratio of drug level in Sprague-Dawley rat brain to plasma at 0.2 to 0.25 mg/kg, iv administered as cassette dose measured 0.25 hrs post dose; format: ADME, organism-based; details: brain and plasma
Procedure, shortened: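 Male Sprague-Dawley rats (n=1) received an IV cassette dose of 0.20-0.25 mg/kg. Brain and plasma sampled 0.25 hr post-administration. Total brain:plasma partition coefficient (Kp) measured; unbound coefficient (Kp,uu) calculated.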

[15] = Selectivity ratio of EC50 for rat M4 receptor expressed in CHO cells co-expressing Gqi5 protein to EC50 for human M4 receptor expressed in CHO cells co-expressing Gqi5 protein; format: cell-based

Drug metabolism [1] | EC50 ([2]; read-out: EC50) | EC50 ([3]; read-out: EC50) | Drug metabolism [4] | fraction unbound [5] | EC50 ([2]; read-out: pEC50 (converted)) | EC50 ([3]; read-out: pEC50 (converted)) | CLint scaled [6] | CLint scaled [7] | fraction unbound [8] | %max [9] | Activity [10] | %max [11] | inhibition (INH) (Cytochrome P450 1A2) | Drug metabolism [12] | inhibition (INH) (Cytochrome P450) | Drug metabolism [13] | Kp at 0.25 h [14] | SMILES | Ratio EC50 [15]
Metabolite_Detected | > 10 µM | > 10 µM | Metabolite_Detected | – | – | – | – | – | – | – | – | – | – | – | – | – | – | Cc1cc(C)c2c(N)c(C(O)c3ccncc3)sc2n1 (configuration not stated) | –
– | 0.076 to 0.145 µM | 0.12 to 0.138 µM | – | 0.008 | 0.145 µM | 0.138 µM | 2070 mL/min/kg | 429 mL/min/kg | 0.007 | 76 to 76.8% | inactive | 71 to 80.5% | – | – | – | – | – | Cc1nc2sc(C(=O)c3ccccc3)c(N)c2c(C)c1C | –
– | 2.24 µM | 0.589 µM | – | 0.005 to 0.18 | – | – | – | – | 0.005 to 0.18 | 71% | – | 64% | Active | Metabolite_Detected | Not Active | Metabolite_Detected | 0.83 to 6.95 | Cc1cc(C)c2c(N)c(C(=O)c3ccncc3)sc2n1 | 4 to 7
